Pf Dd2 inh: P. falciparum Dd2 growth inhibitors, primary screen, SYBR Green fluorescence, single dose replicates. 72 h; hits give low values. activity change, % at 10 µM. 2.3% of 94,000 active. AID 1159554, 2015; in the data active = activity change below about -80%; inconclusive = no clear call, values can overlap the other calls
KDM4C inh: inhibitors of GASC-1 (KDM4C) histone demethylase, primary screen, biochemical, single concentration HTS. 0.15% of 96,000 active. inhibition, % at 12.5 µM. Lysine-specific demethylase 4C (Homo sapiens), Q9H3R0. GST-KDM4C 2-372, H3K9me3 peptide, LANCE TR-FRET;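 active = mean replicate inhibition above about 25%, with at least 55% of replicates also reaching it, limit read from the data, passing the limit was not always enough; inconclusive = only one of those two conditions met; inactive = neither condition met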
Target sequence (Q9H3R0 2-372 limits assumed): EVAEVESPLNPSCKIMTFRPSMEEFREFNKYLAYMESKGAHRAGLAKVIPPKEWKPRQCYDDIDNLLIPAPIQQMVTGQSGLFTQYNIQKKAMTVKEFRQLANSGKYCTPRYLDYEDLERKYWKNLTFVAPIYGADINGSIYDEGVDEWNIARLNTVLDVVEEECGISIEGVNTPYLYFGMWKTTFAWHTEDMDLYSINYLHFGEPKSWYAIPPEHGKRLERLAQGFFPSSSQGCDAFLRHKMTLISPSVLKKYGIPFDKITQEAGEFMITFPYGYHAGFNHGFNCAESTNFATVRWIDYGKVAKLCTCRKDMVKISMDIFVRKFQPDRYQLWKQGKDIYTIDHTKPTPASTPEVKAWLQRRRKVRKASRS
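Test system – GST-tagged GASC-1 (JMJD2C) catalytic fragment, aa 2-372 · Medium – HEPES buffer, pH 7.5, plus ascorbate · Reagent – H3K9me3 peptide with Fe(II)/2OG · Compound – one test concentration per compound · Timing – 30 min reaction, 60 min detection, RT · Technique – TR-FRET with Eu antibody and ULight streptavidin, EDTA stop · Read-out basis – inhibition from TR-FRET ratio decrease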
T cruzi growth-1: T. cruzi intracellular proliferation inhibitors, primary screen, cell-based, beta-gal Tulahuen parasites, NIH3T3 host, luminescence; T. cruzi beta-gal in NIH3T3, GalScreen luminescence, 90 h; inhibition, % at 8.34 µM; 5.9% of 77,000 active; AID 624255, 2012;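 active = mean inhibition above about 93%, with at least 55% of replicates each passing it, limit read from the data, passing the limit was not always enough; inconclusive = only one of those two conditions holds; inactive = neither condition holds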
IDH1 R132H inh: inhibitors of IDH1 R132H reductase, primary screen, biochemical, plate reader, single point | Isocitrate dehydrogenase [NADP] cytoplasmic (Homo sapiens), O75874 | inhibition, % at 10 µM | 0.18% of 70,000 active | diaphorase/resazurin fluorescence, 60 min; in the data active = inhibition above about 34%; inconclusive = no clear call, values can overlap the other calls; inactive = below about 11%;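 note: 0% = DMSO and 100% = no enzyme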
T cruzi growth-2: T. cruzi intracellular proliferation inhibitors, confirmation, cell-based, NIH3T3 host, beta-gal parasite, luminescence, cherry-pick; shares compounds with T cruzi growth-1; T. cruzi beta-gal in NIH3T3, GalScreen luminescence, 90 h; inhibition, % at 8.35 µM; 72% of 5,600 active;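 active = mean replicate inhibition above about 95% and at least 55% of replicates individually reaching it, limit read from the data; inconclusive = only one of the two criteria is met; inactive = neither criterion is met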
T cruzi growth-3: inhibitors of intracellular T. cruzi replication, confirmation, NIH3T3 host cells, beta-gal parasites, cherry-pick, set 2; shares compounds with T cruzi growth-1; T. cruzi beta-gal in NIH3T3, GalScreen luminescence, 90 h; inhibition, % at 2.09 µM; 21% of 5,600 active;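 active = mean inhibition above about 95%, with at least 55% of replicates also reaching it, limit read from the data; inconclusive = meets just one of the two conditions; inactive = meets neither condition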;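 note: plate controls were neutral control median for no effect and positive control median for full effect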
NIH3T3 tox: cytotoxicity in mouse NIH/3T3 fibroblasts, confirmation, cytotoxicity control for T. cruzi proliferation inhibitor project, cell-based, cherry-pick, single point; NIH/3T3 viability, CellTiter-Glo ATP luminescence, 90 h; cytotoxicity (signal decrease), % at 8.35 µM; shares compounds with T cruzi growth-1; 14% of 5,600 active;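 active = mean signal decrease across replicates above about 35% based on untreated-well scatter, with enough replicates individually passing, limit read from the data; inconclusive = no rule stated though some were filed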;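 note: 0% = median of neutral control wells and 100% = median of positive control wells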
NIH3T3 tox 2: NIH/3T3 fibroblast cytotoxicity, confirmation, cytotoxicity control, cell-based, cherry-pick, single point, set 2; shares compounds with T cruzi growth-1; NIH/3T3 viability, CellTiter-Glo ATP luminescence, 90 h; inhibition, % at 24.9 µM; 56% of 5,600 active; AID 651744, 2012;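 active = mean loss of cell viability signal at or above a set limit, and enough replicates individually reaching it; inconclusive = meets only the mean limit or only the replicate share; inactive = meets neither condition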;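 note: 0% = median of neutral control wells and 100% = median of positive control wells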
An asterisk follows results filed as active; ? = inconclusive; · = not tested or not shown. In the library only some 5.8% were active in any assay of this set; here they are far more common.

SMILES	Pf Dd2 inh	KDM4C inh	T cruzi growth-1	IDH1 R132H inh	T cruzi growth-2	T cruzi growth-3	NIH3T3 tox	NIH3T3 tox 2
CCCNC(=O)N[C@@H]1CC[C@H](CCn2cc(C3CCCC3)nn2)O[C@@H]1CO	14	0	-77	0	·	·	·	·
C[C@@H]1CN([C@@H](C)CO)C(=O)c2cc(NC(=O)Nc3ccc(F)cc3)ccc2O[C@@H](C)CCCCO[C@H]1CN(C)S(=O)(=O)c1cccs1	-70	0	56	-1	·	·	·	·
COc1ccccc1NC(=O)C1=C(C)Nc2ncnn2C1c1ccc(C(=O)O)cc1 (stereo not given)	·	·	·	0	·	·	·	·
C[C@H]1CCCCO[C@@H](CN(C)Cc2ccc(C(F)(F)F)cc2)[C@@H](C)CN([C@@H](C)CO)C(=O)c2cc(NC(=O)Nc3cccc4ccccc34)ccc2O1	-27	-1	?	·	108*	108*	10	11
C[C@H](CO)N1C[C@H](C)[C@H](CN(C)C(=O)Nc2ccc(F)cc2)OCCCC[C@H](C)Oc2ccc(NC(=O)Nc3ccc4c(c3)OCO4)cc2C1=O	30	-1	94	5	·	·	·	·
CS(=O)(=O)Nc1ccc2c(c1)[C@H]1C[C@H](CC(=O)NCc3ccncc3)O[C@@H](CO)[C@H]1O2	12	-1	102*	0	1	12	1	4
CCC(=O)N1CCCCN2[C@@H](CO)[C@H](c3ccc(-c4cccnc4)cc3)[C@@H]2C1	36	-1	100*	·	96*	68	13	29*
Cc1noc(C)c1NC(=O)Nc1ccc2c(c1)C(=O)N([C@@H](C)CO)C[C@H](C)[C@H](CN(C)C(=O)Nc1ccc(C(F)(F)F)cc1)OCCCC[C@H](C)O2	-63	-2	110*	0	96*	78	3	-9
Cc1ccc(-c2cnc3c(c2)C(=O)N([C@H](C)CO)C[C@@H](C)[C@@H](CN(C)CC2CCOCC2)O3)cc1	-6	-1	-52	0	·	·	·	·
Cc1cccc(-c2ccc([C@H]3[C@@H](CO)N4CCCCN(Cc5ccncc5)C[C@@H]34)cc2)c1	-2	4	103*	·	111*	68	25	105*
C[C@H]1CCCCO[C@@H](CN(C)S(=O)(=O)c2ccc(Cl)cc2)[C@@H](C)CN([C@@H](C)CO)C(=O)c2cc(NC(=O)CCC(F)(F)F)ccc2O1	-83*	0	117*	·	110*	73	-20	16
N#C[C@@H]1[C@H](c2ccc(C3=CCCC3)cc2)[C@H](CO)N1S(=O)(=O)c1cccc(F)c1	-24	4	37	·	·	·	·	·
Cc1noc(C)c1NC(=O)Nc1ccc2c(c1)C(=O)N(C)[C@H]1CC[C@@H](CC(=O)N(C)C)O[C@@H]1CO2	3	0	-105	·	·	·	·	·
O=C(C1CCCCC1)N1C[C@H]2[C@@H](c3ccccc31)[C@@H](CO)N2Cc1ccccc1Cl	-14	0	101*	·	103*	24	15	34
C[C@@H]1CCCCO[C@@H](CN(C)C(=O)Nc2ccccc2)[C@H](C)CN([C@@H](C)CO)C(=O)c2cc(N(C)C)ccc2O1	-32	5	107*	-2	71	8	-5	-20
C[C@@H]1CN([C@@H](C)CO)C(=O)c2cc(NS(=O)(=O)c3ccccc3)ccc2O[C@H]1CN(C)Cc1ccc(C(F)(F)F)cc1	10	0	94	·	·	·	·	·
COc1cccc(OCC(=O)Nc2ccc(-c3nc4ccccc4o3)cc2)c1	·	·	·	0	·	·	·	·
O=C(CSc1nc(-c2ccccc2)cc(C(F)(F)F)n1)c1ccc(Br)cc1	·	·	·	0	·	·	·	·

Screening data: PubChem BioAssay, Broad Institute
